The values below come from paper PMC9061098 (RSC Advances, 2019).

Holding throughout (assay): MIC/MBC microdilution assay
In general terms: In broth dilution the organism is exposed to a series of concentrations in liquid medium.

In one assay the test system is E. coli ATCC 43827. Type of assay: cell-based, Escherichia coli. The settings on record: n = 2; for Antibacterial activity, MIC: microdilution, 24 h at 37 °C, absorbance 620 nm; for Antibacterial activity, MBC: plated on MHA, overnight 37 °C. In outline:
(§1)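 Broth microdilution: 90 µL peptide (200, 100, 50, 25, 12.5 and 6.2 µg mL-1 as added) plus 10 µL inoculum (5 × 10^6 CFU mL-1 as added). Incubation 24 h at 37 °C; growth read as absorbance at 620 nm. For MBC, wells with no visible growth were loop-sampled, spread on MHA and incubated overnight at 37 °C. Run twice (n = 2).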

A further assay deals with P. aeruginosa ATCC 27853. Type of assay: cell-based, Pseudomonas aeruginosa. The settings on record: n = 2; for Antibacterial activity, MIC: microdilution, 24 h at 37 °C, absorbance 620 nm; for Antibacterial activity, MBC: plated on MHA, overnight 37 °C. Summed up:
as §1

In the next assay the test system is E. faecalis ATCC 29212. The class given is cell-based, Enterococcus faecalis. The settings on record: n = 2; for Antibacterial activity, MIC: microdilution, 24 h at 37 °C, absorbance 620 nm; for Antibacterial activity, MBC: plated on MHA, overnight 37 °C. In outline: as §1
The subject of another assay is S. aureus ATCC 25923. The class given is cell-based, Staphylococcus aureus. As to conditions: n = 2; for Antibacterial activity, MIC: microdilution, 24 h at 37 °C, absorbance 620 nm; for Antibacterial activity, MBC: plated on MHA, overnight 37 °C. In outline: as §1
For a further assay, the system named is E. coli ATCC 11775. Type of assay: cell-based, Escherichia coli. As to conditions: n = 2. In outline:
as §1

In the next assay the test system is E. coli ATCC 25922. Type of assay: cell-based, Escherichia coli. The settings on record: n = 2. Summed up: as §1
Where [1] appears, read: microdilution, 24 h at 37 °C, absorbance 620 nm.

Peptide text beside a SMILES is read from it. Where only a bound is given, the exact number is not on record here.

For `N=C(N)NCCC[C@H](NC(=O)[C@H](Cc1c[nH]c2ccccc12)NC(=O)[C@H](CCC(N)=O)NC(=O)[C@H](Cc1c[nH]c2ccccc12)NC(=O)[C@H](CCCNC(=N)N)NC(=O)[C@@H](N)CCCNC(=N)N)C(N)=O` [LfcinB (20–25)] (H-RRWQWR-NH2), the “Antibacterial activity, MIC” value in the assay with E. coli ATCC 43827 was 102 µM; in the assay with P. aeruginosa ATCC 27853, 203 µM; in the assay with E. faecalis ATCC 29212, over 203 µM; in the assay with S. aureus ATCC 25923, 203 µM. The “Antibacterial activity, MBC” value with E. coli ATCC 43827 is 203 µM; with P. aeruginosa ATCC 27853 it was over 203 µM; in the assay on E. faecalis ATCC 29212 it was over 203 µM; in the assay with S. aureus ATCC 25923, over 203 µM.

As for `CSCC[C@H](NC(=O)[C@H](CCCNC(=N)N)NC(=O)[C@H](Cc1c[nH]c2ccccc12)NC(=O)[C@H](CCC(N)=O)NC(=O)[C@H](Cc1c[nH]c2ccccc12)NC(=O)[C@H](CCCNC(=N)N)NC(=O)[C@@H](N)CCCNC(=N)N)C(=O)N[C@@H](CCCCN)C(=O)N[C@@H](CCCCN)C(=O)N[C@@H](CC(C)C)C(=O)NCC(N)=O` [LfcinB (20–30)] (H-RRWQWRMKKLG-NH2), the “Antibacterial activity, MIC” value was 65 µM in the assay with E. coli ATCC 43827, over 130 µM in the assay with P. aeruginosa ATCC 27853, over 130 µM in the assay with E. faecalis ATCC 29212 and 130 µM in the assay on S. aureus ATCC 25923. Also, the “Antibacterial activity, MBC” value in the assay on E. coli ATCC 43827 is 130 µM; in the assay with P. aeruginosa ATCC 27853 it was over 130 µM; with E. faecalis ATCC 29212, over 130 µM; in the assay with S. aureus ATCC 25923 it was over 130 µM.

`N=C(N)NCCC[C@H](NC(=O)[C@H](Cc1c[nH]c2ccccc12)NC(=O)[C@H](CCC(N)=O)NC(=O)[C@H](Cc1c[nH]c2ccccc12)NC(=O)[C@H](CCCNC(=N)N)NC(=O)[C@H](Cc1c[nH]c2ccccc12)NC(=O)[C@H](CCC(N)=O)NC(=O)[C@H](Cc1c[nH]c2ccccc12)NC(=O)[C@@H](N)CCCNC(=N)N)C(N)=O` [LfcinB (21–25)Pal] (H-RWQWRWQWR-NH2): the Antibacterial activity, MIC in the assay with E. coli ATCC 11775 (setting [1]) was found to be 17 µM; in the assay on E. coli ATCC 25922 (setting [1]), 17 µM; in the assay with E. coli ATCC 43827, 17 µM; with P. aeruginosa ATCC 27853, 67 µM; in the assay on E. faecalis ATCC 29212 it was 67 µM; in the assay on S. aureus ATCC 25923, 135 µM. Besides, the Antibacterial activity, MBC is 17 µM in the assay with E. coli ATCC 11775 (plated on MHA, overnight 37 °C); 34 µM with E. coli ATCC 25922 (plated on MHA, overnight 37 °C); 67 µM in the assay on E. coli ATCC 43827; 135 µM in the assay on P. aeruginosa ATCC 27853; 67 µM in the assay on E. faecalis ATCC 29212; over 135 µM with S. aureus ATCC 25923.

As for `CSCC[C@H](NC(=O)[C@H](CCCNC(=N)N)NC(=O)[C@H](Cc1c[nH]c2ccccc12)NC(=O)[C@H](CCC(N)=O)NC(=O)[C@H](Cc1c[nH]c2ccccc12)NC(=O)[C@H](CCCNC(=N)N)NC(=O)[C@H](CCCNC(=N)N)NC(=O)[C@H](C)NC(=O)[C@H](CCCCN)NC(=O)[C@@H](N)Cc1ccccc1)C(=O)N[C@@H](CCCCN)C(=O)N[C@@H](CCCCN)C(=O)N[C@@H](CC(C)C)C(=O)NCC(=O)N[C@@H](C)C(N)=O` [[Ala^19]-LfcinB (17–31)], the Antibacterial activity, MIC is 102 µM with E. coli ATCC 43827, 102 µM in the assay on P. aeruginosa ATCC 27853, over 102 µM with E. faecalis ATCC 29212 and over 102 µM with S. aureus ATCC 25923. Moreover, the Antibacterial activity, MBC in the assay on E. coli ATCC 43827, with P. aeruginosa ATCC 27853, in the assay on E. faecalis ATCC 29212 and in the assay with S. aureus ATCC 25923 was over 102 µM each time.
